# Laboratory results reported in ChEMBL document CHEMBL1156153, “Novel benzofuran-3-one indole inhibitors of PI3 kinase-alpha and the mammalian target of rapamycin: hit to lead studies” (Bioorg Med Chem Lett, 2010).
# Target: CYP3A4 (Homo sapiens, UniProt P08684)
# Assay: Inhibition of CYP3A4 at 3 uM
# Type: ADME
# Chain of CYP3A4 (P08684 whole entry): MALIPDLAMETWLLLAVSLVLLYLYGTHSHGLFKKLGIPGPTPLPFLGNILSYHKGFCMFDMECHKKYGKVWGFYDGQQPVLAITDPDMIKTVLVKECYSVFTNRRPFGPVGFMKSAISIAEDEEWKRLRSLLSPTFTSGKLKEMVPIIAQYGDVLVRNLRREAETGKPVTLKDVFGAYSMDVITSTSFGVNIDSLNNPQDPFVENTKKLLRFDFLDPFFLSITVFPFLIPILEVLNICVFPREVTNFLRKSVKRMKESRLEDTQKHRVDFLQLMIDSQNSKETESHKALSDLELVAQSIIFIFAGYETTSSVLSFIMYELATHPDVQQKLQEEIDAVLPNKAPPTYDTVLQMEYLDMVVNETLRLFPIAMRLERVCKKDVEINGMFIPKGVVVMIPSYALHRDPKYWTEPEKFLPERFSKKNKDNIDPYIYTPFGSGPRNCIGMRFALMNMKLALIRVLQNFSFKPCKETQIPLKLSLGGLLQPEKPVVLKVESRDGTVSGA
row,inhibition at 3 µM [%],Structure (SMILES)
1,57,COc1ccc2[nH]c(-c3cccnc3)c(/C=C3\Oc4cc(O)cc(O)c4C3=O)c2c1
2,42,COc1ccc2c(c1)c(/C=C1\Oc3cc(O)cc(O)c3C1=O)cn2CCCN1CCOCC1

# Test system: LoVo
# Assay: Antiproliferative activity against human LoVo cells
# Type: functional, cell-based
# How it was run: (§1)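 Cell growth density monitored in Caco-2 (epithelial colorectal adenocarcinoma), LoVo (colon carcinoma) and PC3MM2/PC3 (prostate cancer) cultures; IC50 from means of two experiments.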
row,Structure (SMILES),IC50 [nM]
1,COc1ccc2c(c1)c(/C=C1\Oc3cc(O)cc(O)c3C1=O)c(C)n2CCCN(C)C,5700
2,COc1ccc2c(c1)c(/C=C1\Oc3cc(O)cc(O)c3C1=O)c(C)n2CCCN1CCN(C)CC1,7500
3,COc1ccc2c(c1)c(/C=C1\Oc3cc(O)cc(O)c3C1=O)c(C)n2CCCN1CCN(CCO)CC1,10000

# Second part, the molecule after the results:
row,IC50 [nM],Structure (SMILES)
1,1700,COc1ccc2c(c1)c(/C=C1\Oc3cc(O)cc(O)c3C1=O)c(C)n2CCN(C)C
2,2200,COc1ccc2c(c1)c(/C=C1\Oc3cc(O)cc(O)c3C1=O)c(C)n2CCN1CCN(C)CC1
3,4700,COc1ccc2[nH]c(-c3cccnc3)c(/C=C3\Oc4cc(O)cc(O)c4C3=O)c2c1

# Target: Serine/threonine-protein kinase mTOR (Homo sapiens, UniProt P42345)
# Assay: Inhibition of mTOR
# How it was run: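 DELFIA-format mTOR kinase assay monitoring phosphorylation of His6-S6K substrate.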
row,Structure (SMILES),IC50 [nM]
1,COc1ccc2c(c1)c(/C=C1\Oc3cc(O)cc(O)c3C1=O)c(C)n2CCCN(C)C,118
2,COc1ccc2c(c1)c(/C=C1\Oc3cc(O)cc(O)c3C1=O)c(C)n2CCCN1CCN(C)CC1,153
3,COc1ccc2c(c1)c(/C=C1\Oc3cc(O)cc(O)c3C1=O)c(C)n2CCCN1CCN(CCO)CC1,108
4,COc1ccc2c(c1)c(/C=C1\Oc3cc(O)cc(O)c3C1=O)cn2CCCN1CCOCC1,430

# Stronger by IC50, values ahead:
row,IC50 [nM],Structure (SMILES)
1,18,COc1ccc2c(c1)c(/C=C1\Oc3cc(O)cc(O)c3C1=O)c(C)n2CCN(C)C
2,11,COc1ccc2c(c1)c(/C=C1\Oc3cc(O)cc(O)c3C1=O)c(C)n2CCN1CCN(C)CC1
3,1,COc1ccc2[nH]c(-c3cccnc3)c(/C=C3\Oc4cc(O)cc(O)c4C3=O)c2c1

# Target: Phosphatidylinositol 4,5-bisphosphate 3-kinase catalytic subunit alpha isoform (Homo sapiens, UniProt P42336)
# Assay: Inhibition of PI3Kalpha
# Chain of Phosphatidylinositol 4,5-bisphosphate 3-kinase catalytic subunit alpha isoform (P42336 whole entry, canonical isoform): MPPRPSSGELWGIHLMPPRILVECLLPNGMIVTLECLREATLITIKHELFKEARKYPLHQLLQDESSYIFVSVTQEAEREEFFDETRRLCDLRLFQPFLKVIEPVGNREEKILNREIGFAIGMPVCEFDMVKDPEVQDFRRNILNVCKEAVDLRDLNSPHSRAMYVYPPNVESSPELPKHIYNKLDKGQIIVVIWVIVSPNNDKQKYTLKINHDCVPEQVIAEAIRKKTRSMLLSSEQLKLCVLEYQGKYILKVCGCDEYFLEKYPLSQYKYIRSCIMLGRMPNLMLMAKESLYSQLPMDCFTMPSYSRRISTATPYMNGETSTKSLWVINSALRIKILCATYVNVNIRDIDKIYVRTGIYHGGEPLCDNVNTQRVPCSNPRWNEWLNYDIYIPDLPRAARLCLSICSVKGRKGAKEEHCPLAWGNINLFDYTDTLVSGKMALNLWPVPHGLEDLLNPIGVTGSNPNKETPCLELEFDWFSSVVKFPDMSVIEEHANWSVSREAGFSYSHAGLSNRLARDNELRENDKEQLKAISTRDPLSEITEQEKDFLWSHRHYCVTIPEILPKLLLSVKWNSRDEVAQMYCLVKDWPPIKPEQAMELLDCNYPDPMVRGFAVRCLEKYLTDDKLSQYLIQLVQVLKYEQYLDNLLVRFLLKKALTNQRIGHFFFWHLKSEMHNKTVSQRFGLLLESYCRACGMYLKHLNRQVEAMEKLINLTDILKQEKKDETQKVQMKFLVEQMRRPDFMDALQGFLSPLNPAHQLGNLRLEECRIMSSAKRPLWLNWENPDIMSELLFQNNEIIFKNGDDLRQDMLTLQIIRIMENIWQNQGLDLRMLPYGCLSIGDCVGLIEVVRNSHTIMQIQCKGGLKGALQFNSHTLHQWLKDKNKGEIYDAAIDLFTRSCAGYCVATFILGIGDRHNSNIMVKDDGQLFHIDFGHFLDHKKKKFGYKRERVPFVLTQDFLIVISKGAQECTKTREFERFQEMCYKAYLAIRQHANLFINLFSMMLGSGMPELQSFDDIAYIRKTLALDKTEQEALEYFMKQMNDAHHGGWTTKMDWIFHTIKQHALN
row,Structure (SMILES),IC50 [nM]
1,COc1ccc2c(c1)c(/C=C1\Oc3cc(O)cc(O)c3C1=O)c(C)n2CCCN1CCN(C)CC1,15
2,COc1ccc2c(c1)c(/C=C1\Oc3cc(O)cc(O)c3C1=O)c(C)n2CCCN1CCN(CCO)CC1,6
3,COc1ccc2c(c1)c(/C=C1\Oc3cc(O)cc(O)c3C1=O)cn2CCCN1CCOCC1,42

# Further lines, results first:
row,IC50 [nM],Structure (SMILES)
1,9,COc1ccc2c(c1)c(/C=C1\Oc3cc(O)cc(O)c3C1=O)c(C)n2CCN(C)C
2,5,COc1ccc2c(c1)c(/C=C1\Oc3cc(O)cc(O)c3C1=O)c(C)n2CCN1CCN(C)CC1
3,1,COc1ccc2[nH]c(-c3cccnc3)c(/C=C3\Oc4cc(O)cc(O)c4C3=O)c2c1

# Test system: Caco-2
# Assay: Antiproliferative activity against human Caco-2 cells
# Type: functional, cell-based
# How it was run: as §1
row,Structure (SMILES),IC50 [nM]
1,COc1ccc2c(c1)c(/C=C1\Oc3cc(O)cc(O)c3C1=O)c(C)n2CCCN(C)C,9300
2,COc1ccc2c(c1)c(/C=C1\Oc3cc(O)cc(O)c3C1=O)c(C)n2CCCN1CCN(C)CC1,10000
3,COc1ccc2c(c1)c(/C=C1\Oc3cc(O)cc(O)c3C1=O)c(C)n2CCCN1CCN(CCO)CC1,10000

# Results, then the molecule that gave them:
row,IC50 [nM],Structure (SMILES)
1,2800,COc1ccc2c(c1)c(/C=C1\Oc3cc(O)cc(O)c3C1=O)c(C)n2CCN(C)C
2,4700,COc1ccc2c(c1)c(/C=C1\Oc3cc(O)cc(O)c3C1=O)c(C)n2CCN1CCN(C)CC1
3,7500,COc1ccc2[nH]c(-c3cccnc3)c(/C=C3\Oc4cc(O)cc(O)c4C3=O)c2c1

# Target: Phosphatidylinositol 4,5-bisphosphate 3-kinase catalytic subunit gamma isoform (Homo sapiens, UniProt P48736)
# Assay: Inhibition of PI3Kgamma
# How it was run: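 Fluorescence polarization assays for PI3K-α (p110α) and PI3K-γ (p110γ) monitored PIP3 production.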
# Chain of Phosphatidylinositol 4,5-bisphosphate 3-kinase catalytic subunit gamma isoform (P48736 whole entry, canonical isoform): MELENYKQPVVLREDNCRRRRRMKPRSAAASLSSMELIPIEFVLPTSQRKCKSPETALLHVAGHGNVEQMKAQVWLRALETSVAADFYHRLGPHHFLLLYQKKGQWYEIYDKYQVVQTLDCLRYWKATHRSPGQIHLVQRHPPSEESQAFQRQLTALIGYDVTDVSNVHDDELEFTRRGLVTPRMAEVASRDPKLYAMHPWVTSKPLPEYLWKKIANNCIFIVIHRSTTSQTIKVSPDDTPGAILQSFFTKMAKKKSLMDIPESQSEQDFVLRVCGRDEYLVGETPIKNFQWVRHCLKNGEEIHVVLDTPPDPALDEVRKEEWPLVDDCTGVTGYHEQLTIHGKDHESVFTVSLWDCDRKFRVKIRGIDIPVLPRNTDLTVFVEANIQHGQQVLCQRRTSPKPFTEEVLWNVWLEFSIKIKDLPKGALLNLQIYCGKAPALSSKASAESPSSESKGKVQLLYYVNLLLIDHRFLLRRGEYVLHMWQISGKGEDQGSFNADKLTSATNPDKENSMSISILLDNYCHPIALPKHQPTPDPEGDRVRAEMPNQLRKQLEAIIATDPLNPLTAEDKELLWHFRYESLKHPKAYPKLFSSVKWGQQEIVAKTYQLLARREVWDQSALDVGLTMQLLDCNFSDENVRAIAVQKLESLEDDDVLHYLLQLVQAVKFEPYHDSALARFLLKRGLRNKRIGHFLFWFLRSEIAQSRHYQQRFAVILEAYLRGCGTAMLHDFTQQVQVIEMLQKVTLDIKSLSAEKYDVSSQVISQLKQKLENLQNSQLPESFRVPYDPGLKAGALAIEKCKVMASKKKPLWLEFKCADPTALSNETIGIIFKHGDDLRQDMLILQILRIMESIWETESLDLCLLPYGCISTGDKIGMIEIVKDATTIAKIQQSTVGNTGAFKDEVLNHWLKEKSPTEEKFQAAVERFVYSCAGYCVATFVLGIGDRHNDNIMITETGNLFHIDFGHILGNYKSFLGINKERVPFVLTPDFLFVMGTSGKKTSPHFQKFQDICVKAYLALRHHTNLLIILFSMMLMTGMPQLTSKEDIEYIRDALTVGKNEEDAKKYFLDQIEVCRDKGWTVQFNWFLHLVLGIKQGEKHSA
row,Structure (SMILES),IC50 [nM]
1,COc1ccc2c(c1)c(/C=C1\Oc3cc(O)cc(O)c3C1=O)c(C)n2CCCN(C)C,404
2,COc1ccc2c(c1)c(/C=C1\Oc3cc(O)cc(O)c3C1=O)c(C)n2CCCN1CCN(C)CC1,402
3,COc1ccc2c(c1)c(/C=C1\Oc3cc(O)cc(O)c3C1=O)c(C)n2CCCN1CCN(CCO)CC1,109
4,COc1ccc2c(c1)c(/C=C1\Oc3cc(O)cc(O)c3C1=O)cn2CCCN1CCOCC1,646

# Now from value to molecule:
row,IC50 [nM],Structure (SMILES)
1,283,COc1ccc2c(c1)c(/C=C1\Oc3cc(O)cc(O)c3C1=O)c(C)n2CCN(C)C
2,473,COc1ccc2c(c1)c(/C=C1\Oc3cc(O)cc(O)c3C1=O)c(C)n2CCN1CCN(C)CC1
3,9,COc1ccc2[nH]c(-c3cccnc3)c(/C=C3\Oc4cc(O)cc(O)c4C3=O)c2c1

# Test system: not listed separately
# Assay: Aqueous solubility at pH 7.4
# Type: physicochemical
# How it was run: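 Aqueous solubility measured at pH 7.4, reported in µg/mL.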
row,Structure (SMILES),solubility [µg/mL]
1,COc1ccc2c(c1)c(/C=C1\Oc3cc(O)cc(O)c3C1=O)c(C)n2CCCN(C)C,32
2,COc1ccc2c(c1)c(/C=C1\Oc3cc(O)cc(O)c3C1=O)c(C)n2CCCN1CCN(C)CC1,10
3,COc1ccc2c(c1)c(/C=C1\Oc3cc(O)cc(O)c3C1=O)c(C)n2CCCN1CCN(CCO)CC1,36
4,COc1ccc2c(c1)c(/C=C1\Oc3cc(O)cc(O)c3C1=O)cn2CCCN1CCOCC1,3

# Next, values leading:
row,solubility [µg/mL],Structure (SMILES)
1,1,COc1ccc2c(c1)c(/C=C1\Oc3cc(O)cc(O)c3C1=O)c(C)n2CCN(C)C
2,30,COc1ccc2c(c1)c(/C=C1\Oc3cc(O)cc(O)c3C1=O)c(C)n2CCN1CCN(C)CC1
3,1,COc1ccc2[nH]c(-c3cccnc3)c(/C=C3\Oc4cc(O)cc(O)c4C3=O)c2c1

# Test system: PC-3
# Assay: Antiproliferative activity against human PC3 cells
# Type: functional, cell-based
# How it was run: as §1
row,Structure (SMILES),IC50 [nM]
1,COc1ccc2c(c1)c(/C=C1\Oc3cc(O)cc(O)c3C1=O)c(C)n2CCCN(C)C,2800
2,COc1ccc2c(c1)c(/C=C1\Oc3cc(O)cc(O)c3C1=O)c(C)n2CCCN1CCN(C)CC1,9500
3,COc1ccc2c(c1)c(/C=C1\Oc3cc(O)cc(O)c3C1=O)c(C)n2CCCN1CCN(CCO)CC1,10000

# Next, values leading:
row,IC50 [nM],Structure (SMILES)
1,1800,COc1ccc2c(c1)c(/C=C1\Oc3cc(O)cc(O)c3C1=O)c(C)n2CCN(C)C
2,2400,COc1ccc2c(c1)c(/C=C1\Oc3cc(O)cc(O)c3C1=O)c(C)n2CCN1CCN(C)CC1
3,1900,COc1ccc2[nH]c(-c3cccnc3)c(/C=C3\Oc4cc(O)cc(O)c4C3=O)c2c1
